Assay [1] concerns P388. As to the kind of experiment: Cytotoxic activity of compound against Murine P388 Leukemia. The assay is classed as functional, cell-based, Mus musculus. The conditions noted are these: Mus musculus, P388; read-out: IC50. Put shortly: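 Murine P388 cells were cultured in EMEM with 10% FBS, 2 mM glutamine, 50 units/mL penicillin and 50 μg/mL streptomycin. They were seeded at (1–2) × 10^4 cells/mL without preincubation and exposed to varying concentrations for 72 h at 37 °C, 5% CO2. MTT was then added for 4 h, formazan dissolved in DMSO and read at 570/690 nm.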

Assay [2] is described as follows: Cytotoxic activity of compound against SCaBER bladder squamous human tumor cell line. It counts as functional, cell-based. Put shortly: (§1)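 Cells were kept in EMEM with 10% FBS, 2 mM glutamine, NEAA and 1 mM sodium pyruvate. They were seeded at (1–2) × 10^4 cells/mL and preincubated for 24 h. They were then exposed to graded concentrations for 72 h at 37 °C in 5% CO2. MTT was added for a further 4 h and the formazan dissolved in DMSO, with absorbance at 570/690 nm.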

Assay [3] concerns P388. As to the kind of experiment: […] antitumor activity of compound against P388 leukemia cells at a dose of 50 mg/kg. It counts as functional, Mus musculus. In outline:
(§2)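 In vivo study: BDF1 mice received 10^6 P388 leukemia cells ip as diluted ascites fluid. Test compounds were suspended in 0.4% CMC and given ip on days 1 and 5 after implantation, with seven mice per group. The endpoint is T/C% = median survival time of the treated group / median survival time of controls × 100.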

Another assay concerns A-427. The assay can be described thus: Cytotoxic activity of compound against A-427 lung human tumor cell line. The assay is classed as functional, cell-based. Put shortly:
as §1

For assay [4], the system named is P388. As to the kind of experiment: […] antitumor activity of compound against P388 leukemia cells at a dose of 3.13 mg/kg. The assay is classed as functional, Mus musculus. Put shortly: as §2
For another assay, the system named is G-361. The assay can be described thus: Cytotoxic activity of compound against G-361 melanoma human tumor cell line. The assay is classed as functional, cell-based. In outline: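 Culture was in McCoy's 5A with 10% FBS. Cells were seeded at (1–2) × 10^4 cells/mL, preincubated for 24 h, then incubated with various concentrations for 72 h at 37 °C under 5% CO2. MTT was added for 4 h and the formazan dissolved in DMSO, with A570 read against 690 nm.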

The subject of a further assay is SK-OV-3. The assay can be described thus: Cytotoxic activity of compound against SK-OV-3 ovary human tumor cell line. The assay is classed as functional, cell-based. The note with it: SK-OV-3, Female gonad. Put shortly:
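SK-OV-3 cells were maintained in McCoy's 5A with 15% FBS. After seeding at (1–2) × 10^4 cells/mL and 24 h preincubation, wells received graded concentrations for 72 h at 37 °C, 5% CO2. A 4 h MTT incubation followed, with DMSO solubilization and absorbance at 570/690 nm.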

Assay [5] relates to P388. As to the kind of experiment: In vitro antitumor activity of compound against P388 leukemia cells at a dose of […] mg/kg. It counts as functional, Mus musculus. Details: concentration or dose not given beside the values.
Assay [6] in a line: Cytotoxic activity of compound against AZ-521 stomach human tumor cell line. It counts as functional. Put shortly:
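AZ-521 cells were grown in EMEM with 10% FBS, 2 mM glutamine and NEAA. They were plated at (1–2) × 10^4 cells/mL and preincubated for 24 h, then treated with a range of concentrations for 72 h at 37 °C, 5% CO2. After a 4 h MTT step, the formazan was dissolved in DMSO and read at 570 nm (reference 690 nm).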

The subject of assay [7] is P388. As to the kind of experiment: […] antitumor activity of compound against P388 leukemia cells at a dose of 6.25 mg/kg. The assay is classed as functional, Mus musculus. In outline:
as §2

Results on 29 compounds are retold here after ChEMBL document CHEMBL1136012, “Synthesis and structure-activity relationships of novel 7-substituted 1,4-dihydro-4-oxo-1-(2-thiazolyl)-1,8-naphthyridine-3-carboxylic acids as antitumor agents. Part 1” (J Med Chem, 2002).

The structures appear in SMILES notation. ≈ marks a conversion by molar mass, not a printed value. Bounds are passed on as bounds.

As usually defined, the IC50 is the point on the concentration scale where inhibition reaches its midpoint. As to `C[C@@H]1CN(c2nc3c(cc2F)c(=O)c(C(=O)O)cn3-c2nccs2)C[C@@H]1N.Cl`, in the assay with P388 [1], the half-inhibitory concentration (IC50) came out at 0.057 µg/mL.

Regarding `Cc1cnc(-n2cc(C(=O)O)c(=O)c3cc(F)c(N4CCC(N)C4)nc32)s1.Cl` (configuration not stated), the half-maximal inhibitory concentration (IC50) in the assay on P388 [1] was determined as 0.26 µg/mL.

As to `Cl.NC1CCN(c2nc3c(cc2F)c(=O)c(C(=O)O)cn3-c2ccccc2)C1` (configuration not stated), the IC50 in the assay on P388 [1] worked out at 2.4 µg/mL.

As for `Cl.N[C@H]1CCN(c2nc3c(cc2F)c(=O)c(C(=O)O)cn3-c2nccs2)C1`, the IC50 in the assay on P388 [1] turned out to be 0.028 µg/mL.

For the compound `Cl.NC1CCN(c2nc3c(cc2F)c(=O)c(C(=O)O)cn3-c2nc3ccccc3s2)C1` (configuration not stated), the 50% inhibitory concentration (IC50) in the assay with P388 [1] is 0.049 µg/mL.

As for `Cl.O=C(O)c1cn(-c2nccs2)c2nc(N3CCCC3)c(F)cc2c1=O`, in the assay with P388 [1], the half-inhibitory concentration (IC50) was determined as 0.08 µg/mL.

Regarding `Cc1csc(-n2cc(C(=O)O)c(=O)c3cc(F)c(N4CCC(N)C4)nc32)n1.Cl` (configuration not stated), in the assay on P388 [1], the IC50 was 0.051 µg/mL.

By T/C is commonly meant the result in the treated group divided by that in the control group, in per cent. For `COc1cc([C@@H]2c3cc4c(cc3[C@@H](O[C@@H]3O[C@@H]5CO[C@@H](C)O[C@H]5[C@H](O)[C@H]3O)[C@H]3COC(=O)[C@H]23)OCO4)cc(OC)c1O` [ETOPOSIDE], the IC50 was determined as 0.31 µg/mL (≈ 0.527 µM) in assay [2]; 0.095 µg/mL (≈ 0.161 µM) with A-427; 0.28 µg/mL (≈ 0.476 µM) in the assay with G-361; 0.95 µg/mL (≈ 1.61 µM) in the assay on SK-OV-3; 0.0085 µg/mL (≈ 0.0144 µM) with P388 [1]; 0.08 µg/mL (≈ 0.136 µM) in [6]. Moreover, the T/C was over 375% in the assay on P388 [3], 175% in the assay with P388 [4] and 250% in the assay with P388 [5].

Consider `CC(C)(C)c1csc(-n2cc(C(=O)O)c(=O)c3cc(F)c(N4CCC(N)C4)nc32)n1.Cl` (configuration not stated), for which the IC50 with P388 [1] amounted to 0.88 µg/mL.

As for `Cl.NC1CCN(c2nc3c(cc2F)c(=O)c(C(=O)O)cn3-c2ccno2)C1` (configuration not stated), the IC50 with P388 [1] was determined as 9.4 µg/mL.

In the case of `Cl.NC1CCN(c2nc3c(cc2F)c(=O)c(C(=O)O)cn3C2CC2)C1` (configuration not stated), the IC50 with P388 [1] turned out to be 7.9 µg/mL.

For the compound `COc1cnc(-n2cc(C(=O)O)c(=O)c3cc(F)c(N4CCC(N)C4)nc32)s1.Cl` (configuration not stated), in the assay on P388 [1], the IC50 amounted to 0.35 µg/mL.

As for `Cl.NC1CCN(c2ncc3c(=O)c(C(=O)O)cn(-c4nccs4)c3n2)C1` (configuration not stated), the IC50 in the assay on P388 [1] came to 0.047 µg/mL.

With `CN(C)C1CCN(c2nc3c(cc2F)c(=O)c(C(=O)O)cn3-c2nccs2)C1.Cl` (configuration not stated), the T/C in the assay on P388 [3] is given as 225%; in the assay with P388 [4], 138%; in the assay with P388 [5], 175%. Further, the IC50 with P388 [1] was determined as 0.057 µg/mL.

In the case of `COc1cccc2c1C(=O)c1c(O)c3c(c(O)c1C2=O)C[C@@](O)(C(=O)CO)C[C@@H]3O[C@H]1C[C@H](N)[C@H](O)[C@H](C)O1` [DOXORUBICIN], the T/C is 235% with P388 [4] and 293% with P388 [7]. Moreover, the half-inhibitory concentration (IC50) in the assay with P388 [1] came to 0.004 µg/mL (≈ 0.00736 µM).

Take `Cl.NC1CCN(c2nc3c(cc2F)c(=O)c(C(=O)O)cn3-c2ncc(Cl)s2)C1` (configuration not stated): the concentration for half-maximal inhibition (IC50) in the assay with P388 [1] is 0.094 µg/mL.

As for `Cl.NC1CCN(c2nc3c(cc2F)c(=O)c(C(=O)O)nn3-c2nccs2)C1` (configuration not stated), the IC50 with P388 [1] is over 10 µg/mL.

For `Cl.O=C(O)c1cn(-c2nccs2)c2nc(N3CC[C@H](O)C3)c(F)cc2c1=O`, the IC50 in the assay on P388 [1] was found to be 0.02 µg/mL.

Turning to `CO[C@@H]1CN(c2nc3c(cc2F)c(=O)c(C(=O)O)cn3-c2nccs2)C[C@H]1N.Cl`, the IC50 with P388 [1] came out at 0.068 µg/mL.

Turning to `Cl.N[C@@H]1CCN(c2nc3c(cc2F)c(=O)c(C(=O)O)cn3-c2nccs2)C1`, in the assay with P388 [1], the IC50 is 0.016 µg/mL.

On to `Cl.O=C(O)c1cn(-c2nccs2)c2nc(O)c(F)cc2c1=O`, for which the half-inhibitory concentration (IC50) in the assay on P388 [1] is over 10 µg/mL.

In the case of `Cl.NC1CCN(c2nc3c(cc2F)c(=O)c(C(=O)O)cn3-c2nc(-c3ccccc3)cs2)C1` (configuration not stated), in the assay on P388 [1], the IC50 came to 0.052 µg/mL.

In the case of `Cl.N[C@H]1CN(c2nc3c(cc2F)c(=O)c(C(=O)O)cn3-c2nccs2)C[C@@H]1O`, the IC50 in the assay on P388 [1] was 2.09 µg/mL.

On to `Cl.NC1(CO)CCN(c2nc3c(cc2F)c(=O)c(C(=O)O)cn3-c2nccs2)C1` (configuration not stated), for which the 50% inhibitory concentration (IC50) in the assay on P388 [1] was found to be 0.084 µg/mL.

In the case of `Cl.NC1CCN(c2nc3c(cc2F)c(=O)c(C(=O)O)cn3Cc2nccs2)C1` (configuration not stated), the IC50 in the assay with P388 [1] was over 10 µg/mL.

With `Cl.NCC1=CCN(c2nc3c(cc2F)c(=O)c(C(=O)O)cn3-c2nccs2)C1`, the half-maximal inhibitory concentration (IC50) in the assay on P388 [1] is 0.084 µg/mL.

On to `Cl.O=C(O)c1cn(-c2nccs2)c2nc(N3CC4NCCOC4C3)c(F)cc2c1=O` (configuration not stated), for which the IC50 in the assay with P388 [1] was over 1 µg/mL.

`Cl.NC1CCN(c2cc3c(cn2)c(=O)c(C(=O)O)cn3-c2nccs2)C1` (configuration not stated): in the assay on P388 [1], the IC50 was over 1 µg/mL.

For the compound `Cl.NC1CCN(c2cc3c(cc2F)c(=O)c(C(=O)O)cn3-c2nccs2)C1` (configuration not stated), the half-inhibitory concentration (IC50) in the assay on P388 [1] is over 10 µg/mL.
